This passage reports IC50 and inhibition results from ChEMBL document CHEMBL1149845, “Synthesis, cytotoxic activities and structure-activity relationships of topoisomerase I inhibitors: indolizinoquinoline-5,12-dione derivatives” (Bioorg Med Chem, 2008).

One test relates to HL-60. The experiment in a line: Cytotoxicity against human HL60 cells after 2 days by MTT assay. The class given is functional, cell-based. The conditions noted are these: HL-60, 48 h. The gist of the method: (§1)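 Cells grown in RPMI-1640 with 10% FBS, penicillin 100 U/mL and streptomycin 100 µg/mL at 37 °C, 5% CO2, passage 3–6. Exponential-phase cells seeded at 5 × 10⁴–1 × 10⁵ cells/ml, grown overnight, then exposed for 2 days to compounds predissolved in DMSO at selected concentrations. Viability read by MTT.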
A general note: Tetrazolium assays rely on reduction of a dye to a coloured formazan, in cell work by metabolically active cells.

Test [1] is described as follows: Cytotoxicity against human GLC82 cells after 2 days by MTT assay. It is filed as functional, cell-based. The conditions noted are these: GLC82, 48 h. In a few lines:
as §1

Another test deals with NCI-H460. The experiment in a line: Cytotoxicity against human NCI-H460 cells after 2 days by MTT assay. The class given is functional, cell-based. The conditions noted are these: NCI-H460, 48 h. In a few lines: as §1
The subject of the next test is MCF7. Nature of the test: Cytotoxicity against human MCF7 cells after 2 days by MTT assay. It is filed as functional, cell-based. The conditions noted are these: MCF7, 48 h. In a few lines:
as §1

The species entered for test [2] is Bos taurus. The experiment in a line: Inhibition of calf thymus topoisomerase 1-mediated supercoiled plasmid DNA relaxation at 0.2 uM. The gist of the method: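 Calf thymus TOP1 relaxation of 0.5 µg pBR322 in 20 µL buffer (20 mM Tris pH 7.5, 0.1 mM EDTA, 10 mM MgCl2, 50 µg/mL acetylated BSA, 100 mM KCl), compound from DMSO. Started by adding DNA, 30 min at 37 °C, stopped with loading buffer. 1% agarose gel in Tris-borate/EDTA at 5 V/cm, ethidium bromide stain. Supercoiled DNA quantified densitometrically.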

For test [3], the species on record is Bos taurus. Nature of the test: Inhibition of calf thymus topoisomerase 1-mediated supercoiled plasmid DNA relaxation at 125 uM.

The structures appear in SMILES notation.

What is called IC50 is the point on the concentration scale where inhibition reaches its midpoint. As for `CCOC(=O)c1c2c(n3cccc(F)c13)C(=O)c1ncccc1C2=O`, the IC50 with HL-60 is 1.37 µM; in test [1], less than 0.25 µM; in the test on NCI-H460 it was less than 0.25 µM; with MCF7 it was 7.01 µM.

Consider `CCOC(=O)c1c2c(n3ccccc13)C(=O)c1ccccc1C2=O`, for which the IC50 (in the test on HL-60; in test [1]; in the test with MCF7) was more than 25 µM in each case.

Consider `CCOC(=O)c1c2c(n3cccc(Br)c13)C(=O)c1cccnc1C2=O`, for which the half-inhibitory concentration (IC50) in the test on HL-60 came out at 11.5 µM; in test [1], 1.1 µM; in the test with NCI-H460, 2.4 µM; in the test on MCF7, 20.8 µM.

On to `CC(=O)c1c2c(n3cccc(Br)c13)C(=O)c1cccnc1C2=O`, for which the IC50 is 1.56 µM in the test with HL-60, 4.68 µM in test [1], 0.2 µM in the test on NCI-H460 and 12.4 µM in the test on MCF7.

As to `Cc1c2c(n3ccccc13)C(=O)c1ncccc1C2=O`, the 50% inhibitory concentration (IC50) in the test with HL-60 is 12.5 µM; in test [1] it was 14.2 µM; in the test on NCI-H460, 12.2 µM; with MCF7 it was more than 25 µM.

For `O=C1c2cc3ccccn3c2C(=O)c2cccnc21`, the concentration for half-maximal inhibition (IC50) amounted to 14.7 µM with HL-60, 16.7 µM in test [1], 12.3 µM in the test with NCI-H460 and 20.2 µM in the test with MCF7.

On to `CCOC(=O)c1c2c(n3cccc(C)c13)C(=O)c1ncccc1C2=O`, for which the results for the IC50 (in the test on HL-60; in test [1]; in the test on MCF7) were 0.22 µM, 1.83 µM and 14.5 µM, respectively.

On to `CC(=O)c1c2c(n3cccc(N)c13)C(=O)c1ncccc1C2=O`, for which the IC50 in the test on HL-60 was 22.3 µM; in test [1] it was 12.2 µM; in the test on NCI-H460 it was more than 25 µM; with MCF7, more than 25 µM.

Regarding `CCOC(=O)c1c2c(n3cccc(C)c13)C(=O)c1cccnc1C2=O`, the IC50 was 11.7 µM with HL-60, 9.27 µM in test [1] and more than 25 µM with MCF7.

As for `CCOC(=O)c1c2c(n3cccc(F)c13)C(=O)c1cccnc1C2=O`, the IC50 in the test with HL-60 amounted to 5.51 µM; in test [1], 1.7 µM; in the test with NCI-H460, 1.2 µM; with MCF7, 6.2 µM.

`CCOC(=O)c1c2c(n3cccc(Cl)c13)C(=O)c1cccnc1C2=O`: the concentration for half-maximal inhibition (IC50) in the test with HL-60 is 15.4 µM; in test [1], 9.73 µM; in the test with NCI-H460, 2.2 µM; in the test with MCF7, 19.9 µM.

As to `CCOC(=O)c1c2c(n3cccc(O)c13)C(=O)c1cccnc1C2=O`, the IC50 in the test with HL-60 is more than 25 µM; in test [1] it was 23.8 µM; in the test with NCI-H460, 23.3 µM; in the test with MCF7 it was more than 25 µM.

On to `CCOC(=O)c1c2c(n3cccc(O)c13)C(=O)c1ncccc1C2=O`, for which the IC50 is more than 25 µM in the test with HL-60, 7.2 µM in test [1], more than 25 µM in the test with NCI-H460 and more than 25 µM with MCF7.

For the compound `CC(=O)c1c2c(n3ccccc13)C(=O)c1ncccc1C2=O`, the 50% inhibitory concentration (IC50) in the test on HL-60 was 0.86 µM; in test [1], less than 0.25 µM; in the test on NCI-H460, less than 0.25 µM; in the test with MCF7, 7.92 µM.

As for `CC(=O)c1c2c(n3cccc(O)c13)C(=O)c1ncccc1C2=O`, the IC50 in the test with HL-60 was more than 25 µM; in test [1] it was 19.5 µM; in the test on NCI-H460, 24.9 µM; in the test with MCF7, 17.6 µM.

Turning to `O=C1c2cccnc2C(=O)c2c1cc1ccccn21`, the 50% inhibitory concentration (IC50) in the test on HL-60 was 17 µM; in test [1] it was 11.5 µM; with NCI-H460, 15.6 µM; in the test with MCF7 it was more than 25 µM.

In the case of `Cc1c2c(n3ccccc13)C(=O)c1cccnc1C2=O`, the IC50 in the test with HL-60 is more than 25 µM; in test [1], 21.5 µM; with NCI-H460 it was more than 25 µM; in the test on MCF7, more than 25 µM.

Consider `CCOC(=O)c1c2c(n3ccccc13)C(=O)c1ncccc1C2=O`, for which the IC50 with HL-60 is 0.88 µM; in test [1], less than 0.25 µM; in the test with NCI-H460, less than 0.25 µM; in the test with MCF7 it was 0.96 µM.

As to `CCOC(=O)c1c2c(n3cccc(Br)c13)C(=O)c1ncccc1C2=O`, the IC50 in the test on HL-60 was 9.32 µM; in test [1] it was less than 0.25 µM; in the test with NCI-H460, 2 µM; with MCF7 it was 10.3 µM.

For `CC(=O)c1c2c(n3cccc(Br)c13)C(=O)c1ncccc1C2=O`, the IC50 stood at 0.21 µM with HL-60, 2.01 µM in test [1], 2.15 µM in the test with NCI-H460 and 11.7 µM with MCF7.

Take `CC(=O)c1c2c(n3cccc(Cl)c13)C(=O)c1ncccc1C2=O`: the IC50 is 0.19 µM in the test with HL-60, 6.85 µM in test [1], 0.23 µM in the test with NCI-H460 and 7.83 µM in the test with MCF7.

With `CCOC(=O)c1c2c(n3cccc(N)c13)C(=O)c1ncccc1C2=O`, the IC50 in the test on HL-60 amounted to 16.4 µM; in test [1], 23.4 µM; with NCI-H460, 17.6 µM; in the test with MCF7 it was 20.9 µM.

Turning to `CC(=O)c1c2c(n3ccccc13)C(=O)c1cccnc1C2=O`, the concentration for half-maximal inhibition (IC50) came out at 14.7 µM in the test with HL-60, 1.9 µM in test [1], 1.4 µM in the test with NCI-H460 and 12.7 µM in the test with MCF7.

With `CC(=O)c1c2c(n3cccc(O)c13)C(=O)c1cccnc1C2=O`, the IC50 was more than 25 µM in the test with HL-60, 16.3 µM in test [1] and more than 25 µM in the test with NCI-H460.

For the compound `CC(=O)c1c2c(n3cccc(Cl)c13)C(=O)c1cccnc1C2=O`, the IC50 is 2.2 µM with HL-60, 16.1 µM in test [1], 1.5 µM in the test with NCI-H460 and 16.1 µM in the test on MCF7.

A word on the inhibition: it is the percentage by which the read-out fell short of the control. Higher therefore signals a strong effect. With `CCOC(=O)c1c2c(n3cccc(Cl)c13)C(=O)c1ncccc1C2=O`, the IC50 in the test on HL-60 is 6.52 µM; in test [1], less than 0.25 µM; in the test with NCI-H460, 2.1 µM; in the test on MCF7, 7.37 µM. Besides, the inhibition stood at 5.8% in the test listed under Bos taurus [2] and 100% in the test filed under Bos taurus [3].

In the case of `CCOC(=O)c1c2c(n3cccc(N)c13)C(=O)c1cccnc1C2=O`, the IC50 in the test on HL-60 was more than 25 µM; in test [1], 23.5 µM; in the test on NCI-H460 it was 19 µM; with MCF7, more than 25 µM.

For the compound `CC(=O)c1c2c(n3cccc(N)c13)C(=O)c1cccnc1C2=O`, the IC50 is 15.8 µM in the test on HL-60, 10.3 µM in test [1], 10.3 µM in the test on NCI-H460 and more than 25 µM in the test with MCF7.

Take `CC(=O)c1c2c(n3cccc(F)c13)C(=O)c1cccnc1C2=O`: the IC50 came out at 1.39 µM in the test on HL-60, 12.7 µM in test [1], 6.75 µM in the test on NCI-H460 and 9.28 µM with MCF7.

Consider `CCOC(=O)c1c2c(n3ccccc13)C(=O)c1cccnc1C2=O`, for which the IC50 was 14.5 µM in the test on HL-60, 2.4 µM in test [1], 1.9 µM in the test with NCI-H460 and 6.38 µM in the test with MCF7.

Take `CC(=O)c1c2c(n3cccc(F)c13)C(=O)c1ncccc1C2=O`: the IC50 with HL-60 was 0.17 µM; in test [1], 5.26 µM; in the test with NCI-H460 it was less than 0.25 µM; in the test with MCF7 it was 2.31 µM.

Regarding `CC[C@@]1(O)C(=O)OCc2c1cc1n(c2=O)Cc2cc3ccccc3nc2-1`, the inhibition in the test listed under Bos taurus [3] turned out to be 81.3%.
